# The list is not random: actives were taken first. Their share in the collection is about 5.8%.
# HIV Rev-RRE inh = HIV-1 Rev-RRE binding inhibitors, primary screen, biochemical, FRET, protein-RNA interaction. 97,000 compounds, 0.79% hits. inhibition, % at 8 µM. AID 704, 2007. Rev peptide-RRE RNA binding. P05866;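 active = inhibition above the screen-wide mean plus 3 SD, cut at about 35% in these data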;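 also: 0% = median DMSO wells and 100% = median Neomycin B control wells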
# Target sequence (P05866 whole entry, looked up): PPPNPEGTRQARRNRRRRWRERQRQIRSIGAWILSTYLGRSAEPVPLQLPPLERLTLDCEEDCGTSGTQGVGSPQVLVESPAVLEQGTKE
#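 assay system = Cy5-tagged RRE RNA duplex with fluorescein-tagged Rev peptide | incubation = 5 + 15 min at 25 °C | also added = labelled Rev peptide | measure = % inhibition of FRET ratio versus controls | benchmarks = DMSO wells as 0% and neomycin B wells as 100% inhibition | measured by = FRET fluorescence readout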
# FAK inh = FAK kinase inhibitors, primary screen, biochemical | Focal adhesion kinase 1 (Homo sapiens), Q05397 | biochemical FAK kinase activity assay | inhibition, %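 (tested at 7 µM)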 | 97,000 compounds, 0.84% hits | AID 727, 2007;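 also: 0% = DMSO and 100% = reference compound high control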
# Cav3 T inh = Cav3.2 calcium influx blockers – cell-based, Fluo-4 calcium fluorescence, FDSS, MLSMR library, primary screen | B-score at 10 µM | Voltage-dependent T-type calcium channel subunit alpha-1H (Homo sapiens), O95180 | Cav3.2-expressing cells; stronger effect = lower value | 100,000 compounds, 4% hits;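 active = single-dose well whose peak fluorescence ratio is a statistical outlier from its plate by either plate-standardised score or position-corrected B-score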
# Plk1 PBD FP = Plk1 polo box domain binding inhibitors, primary screen, biochemical, fluorescence polarization; AID 693, 2007; Plk1 PBD phosphopeptide binding; Serine/threonine-protein kinase PLK1 (Homo sapiens), P53350; 97,000 compounds, 0.13% hits; inhibition, %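 (tested at about 20 µM)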; in the data active = inhibition above about 34%, passing the limit was not always enough
# PLK1 kinase inh = human PLK1 kinase inhibitors, primary screen, biochemical, TR-FRET | recombinant PLK1 kinase, TR-FRET peptide phosphorylation | 97,000 compounds, 0.53% hits | inhibition, % at 10 µM | Serine/threonine-protein kinase PLK1 (Homo sapiens), P53350;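 active = inhibition of 50% or more in the single-concentration screen; inactive = inhibition below 50%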;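 also: 0% = DMSO max control and 100% = H-89 dihydrochloride min control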
# Pyk2 oligo antag = antagonists of Pyk2 self-association, primary screen, Q293 cells, FERM NanoBiT luminescence, HTS | stronger effect = lower value | z-score (the deposit names both 25 µM and 10 µM) | Protein-tyrosine kinase 2-beta (Homo sapiens), Q14289 | 99,000 compounds, 0.83% hits | AID 1347419, 2020;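 active = Z-score of -3 or lower, scaled per plate to the spread of control and sample wells; inactive = z-score above -3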;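 also: negative z-score means lost luminescence so less FERM oligomerization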
# PLK1 inh conf = PLK1 kinase activity inhibitors, confirmation, biochemical, TR-FRET, duplicate runs; inhibition, % at 10 µM; AID 744, 2007; recombinant PLK1 kinase, TR-FRET peptide phosphorylation; shares compounds with PLK1 kinase inh; 210 compounds, 20% hits;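 active = inhibition at or above 50% in each of two repeat confirmation tests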;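 also: 0% = DMSO max control and 100% = H-89 kinase-blocked min control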
# Plk1 interf = compound interference with Plk1 assay readout, artefact control for Plk1 kinase inhibitor project, biochemical, TR-FRET, compound added post-reaction; shares compounds with PLK1 kinase inh; inhibition (interference), % at 10 µM; 210 tested, under 10 active;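 active = both duplicate runs show 50% or greater inhibition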;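 also: 0% = DMSO max control and 100% = H-89 min control inhibited reaction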
# FAK inh confirm = FAK kinase inhibitors, retest, confirmation, biochemical; 750 compounds, 28% hits; inhibition, % at 7 µM; shares compounds with FAK inh; FAK kinase biochemical inhibition assay
# An asterisk follows results filed as active; . = no result given. Rule as the data show it, unless noted: active = inhibition above about 19%; inactive = the rest.
SMILES,HIV Rev-RRE inh,FAK inh,Cav3 T inh,Plk1 PBD FP,PLK1 kinase inh,Pyk2 oligo antag,FAK inh confirm,others
C[C@H]1CCCC(=O)CCC/C=C/c2cc(O)cc(O)c2C(=O)O1,9.8,35.3*,-0.37,3.0,-19.7,.,30.7*,
CN(C)C(=O)Oc1ccc(-c2nnco2)cc1,4.4,-4.6,-0.472,-7.9,77.9*,.,.,PLK1 inh conf=-11.2;Plk1 interf=-58.3
OC(Cn1c2ccccc2c2ccccc21)C[n+]1cccc2ccccc21 (centres undefined),-2.6,4.9,-4.03,6.5,-11.2,-0.71,.,
COC(=O)CC(=O)c1ccc2c(c1)OCO2,.,.,0.0128,.,.,.,.,
CN1CCC(OC(=O)C2c3ccccc3Oc3ccccc32)CC1,-3.5,2.1,-1.9,-12.2,-2.7,-0.05,.,
CCCCn1c(NC(=O)c2ccco2)c(C(=O)OCC)c2nc3ccccc3nc21,30.3,27.3*,-2.09,-10.7,0.1,-1.75,-0.3,
COc1ccc(OCC(=O)Nc2ccc(Cl)cc2C(=O)c2ccccc2)cc1,9.6,25.0*,-0.27,-15.3,-3.0,-1.3,-0.5,
CCOc1ccccc1-n1c(O)c(C=Nc2ccc(N(CC)CC)cc2)c(=O)[nH]c1=O,.,.,-0.939,.,.,-1.28,.,
